{
  "source": "paper PMC4596243",
  "about": "(Cancer chemotherapy and pharmacology, 2013)",
  "key": {"[1]": {"format": "in vivo, rat", "details": "for AUC(0-inf): AUC0–∞"}, "[2]": {"details": "TMZ administered with TNP-470; murine glioma model; cited from earlier work"}, "recurrent GBM": {"tested_on": "recurrent GBM", "details": "cited from earlier work"}, "U87 glioma": {"tested_on": "U87 glioma", "test": "In vivo susceptibility-contrast MRI of tumor vasculature after cediranib", "set-up": "species or system mice", "details": "cediranib once daily", "in_short": "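Mice bearing brain U87 tumours imaged at 9.4T on day 12 (2 control, 2 given test compound once daily until sacrifice) or day 21 (3 control, 1 treated). Multi-echo gradient-echo (TR 400 ms) and spin-echo (TR 2000 ms), 16 coronal 1-mm slices, 0.1 mm in-plane, before/after i.v. Feridex 25 mg Fe/kg. Vessel size from (ΔR2*/ΔR2)^3/2; manual tumour ROIs versus mirrored contralateral ROIs, histograms compared.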"}, "[3]": {"details": "corrected for recovery, post-cediranib, individual animal"}, "[4]": {"details": "corrected for recovery, pre-cediranib, individual animal"}, "[5]": {"details": "post- vs pre-cediranib, tumor ECF, not statistically significant"}},
  "note": "“And” between values parts separate entries of the source, which are not always exact repeats. Equal values may be shown once. Read-outs that look alike come from different tables or passages of the source.",
  "data": [
    {"smiles": "Cn1nnc2c(C(N)=O)ncn2c1=O", "note": "[TMZ, temozolomide]", "values": [
      {"measurement": "AUC0–∞", "setting": "[1]; [3]", "result": "3120 ng·h/mL and 4520 ng·h/mL and 3870 ng·h/mL and 3100 ng·h/mL"},
      {"measurement": "Cmax", "setting": "[1]; [3]", "result": "1610 ng/mL and 650 ng/mL and 310 ng/mL and 1290 ng/mL and 640 ng/mL and 690 ng/mL"},
      {"measurement": "T1/2", "setting": "[1]; [3]", "result": "1.5 h and 1.7 h and 3.4 h"},
      {"measurement": "AUC0–∞", "setting": "[1]; [4]", "result": "1730 ng·h/mL and 2380 ng·h/mL and 600 ng·h/mL and 2480 ng·h/mL and 1500 ng·h/mL and 1970 ng·h/mL and 2090 ng·h/mL"},
      {"measurement": "Cmax", "setting": "[1]; [4]", "result": "460 ng/mL and 620 ng/mL and 190 ng/mL and 710 ng/mL and 690 ng/mL and 900 ng/mL and 530 ng/mL"},
      {"measurement": "AUC(0-inf)", "setting": "[1]; male, athymic, rat, tumor ECF (brain microdialysate), po, 50 mg/kg, corrected for recovery, post-cediranib, mean ± S.D.", "result": "3720 ± 610", "unit": "ng·h/mL"},
      {"measurement": "AUC(0-inf)", "setting": "[1]; male, athymic, rat, tumor ECF (brain microdialysate), po, 50 mg/kg, corrected for recovery, pre-cediranib, mean ± S.D.", "result": "1820 ± 640", "unit": "ng·h/mL"},
      {"measurement": "AUC(0-inf)", "setting": "[1]; male, athymic, rat, tumor ECF (brain microdialysate), po, 50 mg/kg, raw data, post-cediranib, mean ± S.D.", "result": "2840 ± 400", "unit": "ng·h/mL"},
      {"measurement": "AUC(0-inf)", "setting": "[1]; male, athymic, rat, tumor ECF (brain microdialysate), po, 50 mg/kg, raw data, pre-cediranib, mean ± S.D.", "result": "1310 ± 510", "unit": "ng·h/mL"},
      {"measurement": "Cmax", "setting": "[1]; male, athymic, rat, tumor ECF (brain microdialysate), po, 50 mg/kg, Cmax, corrected for recovery, post-cediranib, mean ± S.D.", "result": "830 ± 450", "unit": "ng/mL"},
      {"measurement": "Cmax", "setting": "[1]; male, athymic, rat, tumor ECF (brain microdialysate), po, 50 mg/kg, Cmax, corrected for recovery, pre-cediranib, mean ± S.D.", "result": "590 ± 220", "unit": "ng/mL"},
      {"measurement": "half-life", "setting": "[1]; male, athymic, rat, tumor ECF (brain microdialysate), po, 50 mg/kg, T1/2, corrected for recovery, post-cediranib, mean ± S.D.", "result": "2 ± 0.9", "unit": "h"},
      {"measurement": "half-life", "setting": "[1]; male, athymic, rat, tumor ECF (brain microdialysate), po, 50 mg/kg, T1/2, corrected for recovery, pre-cediranib, mean ± S.D.", "result": "1.7 ± 0.3", "unit": "h"},
      {"measurement": "half-life", "setting": "[1]; male, athymic, rat, tumor ECF (brain microdialysate), po, 50 mg/kg, T1/2, raw data, post-cediranib, mean ± S.D.", "result": "2 ± 0.9", "unit": "h"},
      {"measurement": "half-life", "setting": "[1]; male, athymic, rat, tumor ECF (brain microdialysate), po, 50 mg/kg, T1/2, raw data, pre-cediranib, mean ± S.D.", "result": "1.7 ± 0.3", "unit": "h"},
      {"measurement": "increase in ECF-TMZ AUC0-∞ after cediranib administration", "setting": "[1]; [5]", "result": "2.0 fold and 2 fold"},
      {"measurement": "increase in ECF-TMZ Cmax after cediranib administration", "setting": "[1]; [5]", "result": 1.4, "unit": "fold"},
      {"measurement": "Cmax", "setting": "[1]; raw data, pre-cediranib, TMZ 50 mg/kg oral, tumor ECF, individual animal", "result": "510 ng/mL and 540 ng/mL and 380 ng/mL and 400 ng/mL and 470 ng/mL and 100 ng/mL"}
    ]},
    {"smiles": "CO[C@@H]1[C@H](OC(=O)NC(=O)CCl)CC[C@]2(CO2)[C@H]1[C@@]1(C)O[C@@H]1CC=C(C)C", "note": "[TNP-470]", "values": [
      {"measurement": "reduction of TMZ in tumor concentrations", "setting": "[2]", "result": 50, "unit": "%"}
    ]},
    {"smiles": "COc1cc2c(Oc3ccc4[nH]c(C)cc4c3F)ncnc2cc1OCCCN1CCCC1", "note": "[cediranib]", "values": [
      {"measurement": "progression-free survival (PFS)", "setting": "recurrent GBM; cediranib monotherapy, recurrent GBM patients", "result": "increased progression-free survival"},
      {"measurement": "duration of tumor vessel normalization", "setting": "recurrent GBM; once daily cediranib, patients with recurrent GBM, starting as early as one day after the treatment", "result": "at least 28 days"},
      {"measurement": "average vessel size (ΔR2*/ΔR2)^3/2 in treated tumor", "setting": "U87 glioma; D12", "result": "lower compared to the contralateral ROI"},
      {"measurement": "effect on vessel size in treated tumor", "setting": "U87 glioma; D21", "result": "not apparent"}
    ]}
  ]
}
